ChEMBL document CHEMBL2062452, “Identification of Simple Compounds with Microtubule-Binding Activity That Inhibit Cancer Cell Growth with High Potency” (ACS Med Chem Lett, 2011)
Activity calls are given as the source filed them. The calls are words filed in the database; no cut-off is given here.

Key:
HT-1080 [1] = test: Inhibition of microtubule polymerization in human HT1080 cells at 50 nM for 4 hrs by immunocytochemistry analysis; type: cell-based
HT-1080 [2] = test: Inhibition of microtubule polymerization in human HT1080 cells at 250 nM for 4 hrs by immunocytochemistry analysis; type: cell-based
Procedure, shortened: (§1)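 HT-1080 cells were treated, then immunofluorescence-stained for microtubules and scored for loss of the hairlike network. Colchicine- and vinblastine-treated cells served as controls.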

HT-1080 [3] = test: Growth inhibition of human HT1080 cells after 24 hrs by alamar blue assay; type: functional, cell-based; details: HT-1080, 24 h
[4] = Growth inhibition of human BJeLR cells after 24 hrs by alamar blue assay; type: functional, cell-based
MCF-10A = test: Growth inhibition of human MCF10A cells after 24 hrs by alamar blue assay; type: functional, cell-based
HT-1080 [5] = test: Induction of cell death in human HT1080 cells assessed as viability at 0.1 to 10000 nM after 24 hrs in the presence of caspase inhibitor Boc-D-fmk; type: functional, cell-based
HT-1080 [6] = test: Induction of apoptosis in human HT1080 cells assessed as caspase activation after 24 to 48 hrs; type: functional, cell-based
Sus scrofa = organism: Sus scrofa; test: Stabilization of pig brain microtubule at 5 uM measured every min for 60 mins by spectrophotometry
Procedure, shortened: (§2)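 Purified porcine brain tubulin self-polymerized into microtubules in buffer, and polymerization was followed as the rise in light scattering at 340 nm.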

HT-1080 [7] = test: Induction of cell death in human HT1080 cells in presence of calcium channel inhibitor Co2+; type: functional, cell-based
HT-1080 [8] = test: Induction of apoptosis in human HT1080 cells assessed as caspase activation at 0.81 to 6006 nM; type: functional, cell-based; details: TDE = time-dependent effect
HT-1080 [9] = test: Induction of cell death in human HT1080 cells assessed as viability at 0.1 to 10000 nM after 24 hrs in the presence of caspase inhibitor zVAD-fmk; type: functional, cell-based
Tubulin (Sus scrofa) = Tubulin (Sus scrofa) (UniProt P02554+P02550); test: Inhibition of pig brain tubulin polymerization at 5 uM measured every min for 60 mins by spectrophotometry; procedure, shortened: as §2
Tubulin (Sus scrofa), sequence (P02550 whole entry, looked up): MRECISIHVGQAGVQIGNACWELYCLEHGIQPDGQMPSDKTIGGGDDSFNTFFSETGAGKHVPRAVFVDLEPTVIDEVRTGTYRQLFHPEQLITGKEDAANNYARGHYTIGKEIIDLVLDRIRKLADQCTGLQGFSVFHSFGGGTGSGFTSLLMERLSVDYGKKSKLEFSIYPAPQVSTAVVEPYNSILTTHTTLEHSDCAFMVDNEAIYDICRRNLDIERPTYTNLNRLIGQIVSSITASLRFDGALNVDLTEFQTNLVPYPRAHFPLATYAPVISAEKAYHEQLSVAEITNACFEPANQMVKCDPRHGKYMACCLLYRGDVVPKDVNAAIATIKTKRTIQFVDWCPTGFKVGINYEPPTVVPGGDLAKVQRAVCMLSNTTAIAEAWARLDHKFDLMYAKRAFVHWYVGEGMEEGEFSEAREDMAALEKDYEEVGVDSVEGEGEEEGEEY
Tubulin (Sus scrofa), sequence (P02554 whole entry, looked up): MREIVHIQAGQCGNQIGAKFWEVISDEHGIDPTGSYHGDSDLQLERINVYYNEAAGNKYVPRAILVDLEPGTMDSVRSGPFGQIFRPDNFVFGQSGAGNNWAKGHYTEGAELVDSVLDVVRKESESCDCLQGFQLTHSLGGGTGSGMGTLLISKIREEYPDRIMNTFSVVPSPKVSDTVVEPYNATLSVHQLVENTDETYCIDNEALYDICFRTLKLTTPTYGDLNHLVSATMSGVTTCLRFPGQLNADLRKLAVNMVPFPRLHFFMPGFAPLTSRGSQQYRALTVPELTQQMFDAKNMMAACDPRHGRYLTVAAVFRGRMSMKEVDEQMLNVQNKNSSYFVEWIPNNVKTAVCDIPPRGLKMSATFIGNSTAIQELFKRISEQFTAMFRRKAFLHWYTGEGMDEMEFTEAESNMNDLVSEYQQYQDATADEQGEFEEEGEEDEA

HT-1080 [10] = details: Homo sapiens, 100 nM
HT-1080 [11] = test: Inhibition of microtubule polymerization in human HT1080 cells at 272 nM for 4 hrs by immunocytochemistry analysis; type: cell-based; procedure, shortened: as §1
HT-1080 [12] = test: Induction of apoptosis in human HT1080 cells assessed as caspase activation at 0.33 to 2714 nM; type: functional, cell-based; details: TDE = time-dependent effect
HT-1080 [13] = test: Induction of apoptosis in human HT1080 cells assessed as caspase activation at 0.33 to 2729 nM; type: functional, cell-based; details: TDE = time-dependent effect

| SMILES | EC50 (HT-1080 [3]) | EC50 [4] | EC50 (MCF-10A) | Activity (HT-1080 [5]) | Activity (HT-1080 [6]) | Activity (Sus scrofa) | Activity (HT-1080 [7]) | Activity (HT-1080 [9]) | inhibition (Tubulin (Sus scrofa)) | inhibition (HT-1080 [11]) | further results |
| --- | --- | --- | --- | --- | --- | --- | --- | --- | --- | --- | --- |
| COc1cc2c(c(OC)c1OC)-c1ccc(OC)c(=O)cc1[C@@H](NC(C)=O)CC2 |  |  |  |  |  |  |  |  |  |  | inhibition (HT-1080 [1]): Active |
| COc1ccccc1N1CCN(C(=O)c2cc(=O)c3cc(C)cc(C)c3o2)CC1 | < 100 nM | < 100 nM | < 100 nM | Active | Dose-dependent effect | Active | Active | Active |  |  | inhibition (HT-1080 [2]): inactive; Activity (HT-1080 [8]): tde |
| CC[C@]1(O)C[C@@H]2CN(CCc3c([nH]c4ccccc34)[C@@](C(=O)OC)(c3cc4c(cc3OC)N(C)[C@H]3[C@@](O)(C(=O)OC)[C@H](OC(C)=O)[C@]5(CC)C=CCN6CC[C@]43[C@@H]65)C2)C1 |  |  |  |  |  |  |  |  | Active |  | inhibition (HT-1080 [10]): Active |
| O=S(=O)(c1ccc(-c2cnc(C3CC3)o2)cc1)N1CCCc2ccccc21 | < 100 nM | < 100 nM | < 100 nM | Active | Dose-dependent effect |  | Active | Active | Active | Active | Activity (HT-1080 [12]): tde |
| CCOc1ccc(C2=Nn3c(nnc3-c3ccccc3OC)SC2)cc1 | < 100 nM | < 100 nM | < 100 nM | Active | Dose-dependent effect |  | Active | Active |  | Active | Activity (HT-1080 [13]): tde |
| CC(=O)O[C@H]1C(=O)[C@@]2(C)[C@H]([C@H](OC(=O)c3ccccc3)[C@]3(O)C[C@H](OC(=O)[C@H](O)[C@@H](NC(=O)c4ccccc4)c4ccccc4)C(C)=C1C3(C)C)[C@]1(OC(C)=O)CO[C@@H]1C[C@@H]2O |  |  |  |  |  | Active |  |  |  |  |  |
